The source made the active and inactive calls.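 How the source made its calls: active means compounds leaving under half of the peptide-driven platelet calcium rise; inactive means the rest.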

Proteinase-activated receptor 4 (Homo sapiens), sequence (Q96RI0 whole entry, looked up): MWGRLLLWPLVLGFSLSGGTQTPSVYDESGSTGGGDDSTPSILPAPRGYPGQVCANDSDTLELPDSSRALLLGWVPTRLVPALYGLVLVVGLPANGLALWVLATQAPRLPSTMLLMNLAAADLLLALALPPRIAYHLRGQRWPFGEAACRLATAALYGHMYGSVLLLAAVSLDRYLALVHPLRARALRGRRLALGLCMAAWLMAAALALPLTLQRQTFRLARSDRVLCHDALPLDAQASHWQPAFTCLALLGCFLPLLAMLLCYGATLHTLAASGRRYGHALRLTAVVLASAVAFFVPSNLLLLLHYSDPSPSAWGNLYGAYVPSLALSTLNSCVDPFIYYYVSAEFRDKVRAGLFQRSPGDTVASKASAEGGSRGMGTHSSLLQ

The target in one assay is Proteinase-activated receptor 4 (Homo sapiens) (UniProt Q96RI0). The experiment in a line: PAR4 antagonists in human platelets, cell-based, single concentration, washed platelets, Fluo4 calcium (AID 652250). The following applies: PAR4-AP calcium Fluo4 fluorescence. The essentials:
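Material – Fluo4-AM-loaded washed human platelets · Also added – PAR4-activating peptide (PAR4-AP) agonist at 80 µM · Signal – fluorescence at 480/540 nm, 1 s intervals · Read-out – peak minus basal RFU as % of per-donor DMSO control · Benchmarks – PAR4-AP-stimulated DMSO control (100%) · Replicates – triplicate wells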
Take `COc1ccc(-c2cn(Cc3ccccc3)c3ccccc23)cn1`: the IC50 is 5.4 µM. For `COc1ccc(-c2cn(Cc3cccc(Br)c3)c3ccccc23)cn1`, the IC50 is 5.27 µM. As for `COc1ccc(-c2cn(Cc3cccc(S(C)(=O)=O)c3)c3ccccc23)cn1`, the IC50 was 10 µM.

Staying with this assay, now noted: PAR4-AP calcium Fluo4 fluorescence, at 10 µM, hits give low values.
`CCc1nn(-c2ccccc2)c2nc(-c3cccc(OC)c3)c3cc(OC)c(OC)cc3c12`: the “% of max PAR4-AP calcium response” value is “inactive”. The same measure, in the same setting: the result for `OCc1cn(Cc2ccc(Cl)c(Cl)c2)c2ccccc12` reads “inactive”. Still for that read-out and setting: to `c1ccc(CN2CCN(c3ncnc4c3c(-c3ccccc3)cn4-c3ccccc3)CC2)cc1` belongs “inactive”; to `Cn1cc(CC(=O)NCCCN2CCCC2=O)c2ccccc21`, “inactive”; to `Cn1cc(CC(=O)NCC2COc3ccccc3O2)c2ccccc21` (configuration not stated), “inactive”. The same measure, in the same setting: to `CC(O)CNc1ncnc2c1c(-c1ccccc1)cn2-c1ccccc1` (configuration not stated) belongs “inactive”; to `Cc1cccc(-n2cc(-c3ccccc3)c3c(N4CCN(c5ccccc5)CC4)ncnc32)c1`, “inactive”.

Regarding `Clc1ccc(-n2cc(-c3ccccc3)c3c(N4CCOCC4)ncnc32)cc1`, the “% of max PAR4-AP calcium response” value was “inactive”. As for `CCN(CC)c1ncnc2c1c(-c1ccccc1)cn2-c1ccc(C)c(Cl)c1`, the “% of max PAR4-AP calcium response” value was “inactive”. Still for that read-out and setting: to `Cc1cc(F)ncc1-c1cn(Cc2ccccc2)c2ccccc12` belongs “inactive”; to `Cc1ccc(-n2cc(-c3ccccc3)c3c(NCC4CCCO4)ncnc32)cc1Cl` (configuration not stated), “inactive”; to `CNc1ccccc1-n1ccc(-c2ccccc2)n1`, “inactive”. As to `COc1ccc2c(c1)c(C(=O)OCCN(C)C)c(C)n2C`, the % of max PAR4-AP calcium response was 37.4%.

On to `c1ccc(Cn2cc(-c3cncnc3)c3ccccc32)cc1`, for which the “% of max PAR4-AP calcium response” value is “inactive”. Consider `CCn1ccc(C(=O)Nc2ccc(C(F)(F)F)cc2Cl)n1`, for which the “% of max PAR4-AP calcium response” value was “inactive”.

Regarding `Cc1cccc(NCC(O)Cn2c(C)c(C)c3ccccc32)c1C` (configuration not stated), the “% of max PAR4-AP calcium response” value is “inactive”.

In the case of `Cc1ccc(-n2cc(-c3ccccc3)c3c(N4CCCC4)ncnc32)cc1`, the “% of max PAR4-AP calcium response” value was “inactive”. On the same count and under the same terms, to `O=C(Cn1cc(CO)c2ccccc21)Nc1ccccc1` belongs “inactive”; to `O=C(Nc1cccc(Br)c1)c1ccn(C(=O)c2ccc(Cl)cc2)n1`, “inactive”.

Regarding `Cc1ccc(-n2cc(-c3ccccc3)c3c(NCc4ccc5c(c4)OCO5)ncnc32)cc1Cl`, the “% of max PAR4-AP calcium response” value is “inactive”.

With `O=C(c1cn(CCOc2ccc(Cl)cc2)c2ccc(Br)cc12)C(F)(F)F`, the “% of max PAR4-AP calcium response” value was “inactive”.

For `CCCCNC(=O)n1ccc(C(=O)Nc2ccc(C)cc2C)n1`, the “% of max PAR4-AP calcium response” value is “inactive”. Same read-out and setting: the result for `Cn1cnnc1SCC(=O)n1c2c(c3ccccc31)CCCC2` reads “inactive”; that for `COc1ccc(N(C)C(=O)Cc2c(C(=O)O)n(C)c3ccccc23)cc1`, “inactive”. With `S=C(c1cn(Cc2ccc(Cl)cc2)c2ccccc12)N1CCCC1`, the “% of max PAR4-AP calcium response” value was “inactive”. As to `CSc1ccc(-c2cn(Cc3ccccc3)c3ccccc23)cn1`, the “% of max PAR4-AP calcium response” value is “inactive”.

In the case of `CCn1ccc(C(=O)Nc2ccc(Cl)cc2Cl)n1`, the “% of max PAR4-AP calcium response” value was “inactive”. On to `CCN(CC)CC(O)Cn1c(C)c(-c2ccccc2)c2cc([N+](=O)[O-])ccc21` (configuration not stated), for which the “% of max PAR4-AP calcium response” value was “inactive”. Same read-out and setting: the result for `CCN1CCN(c2ncnc3c2c(-c2ccccc2)cn3-c2ccc(Br)cc2)CC1` reads “inactive”; that for `O=c1c2ccccc2nc(/C=C/c2cn(Cc3ccccc3)c3ccccc23)n1CCCO`, “inactive”; that for `O=C(N/N=C/c1cccc2cccnc12)c1ccn(Cc2ccc(Cl)cc2)n1`, “inactive”. Turning to `COc1ccc(-c2cn(Cc3cccc(-c4ccsc4)c3)c3ccccc23)cn1`, the “% of max PAR4-AP calcium response” value was “inactive”.

Regarding `CCn1ccc(C(=O)NC2CCCCC2)n1`, the “% of max PAR4-AP calcium response” value is “inactive”. Still for that read-out and setting: to `Cc1ccc(-n2cc(-c3ccccc3)c3c(NC4CCCC4)ncnc32)cc1Cl` belongs “inactive”; to `Cc1c(C)n(CC(O)CNc2ccccc2)c2ccccc12` (configuration not stated), “inactive”; to `O=C(c1cn(CCOc2ccccc2Cl)c2ccccc12)C(F)(F)F`, “inactive”. The same measure, in the same setting: the result for `O=C(c1ccccc1F)n1c2c(c3ccccc31)CCCC2` reads “inactive”. In the case of `OCCc1cn(-c2ccccc2)c2ccccc12`, the “% of max PAR4-AP calcium response” value is “inactive”. On the same count and under the same terms, to `Fc1ccc(Cn2cc(C(=S)N3CCCC3)c3ccccc32)cc1` belongs “inactive”; to `NS(=O)(=O)c1ccc(CCNc2ncnc3c2c(-c2ccccc2)cn3-c2cccc(Cl)c2)cc1`, “inactive”; to `Cn1cc(C(=O)Cc2ccccc2)c2ccccc21`, “inactive”. Consider `CN(C)c1ccc(/C=N/NC(=O)c2ccn(Cc3ccc(Cl)cc3)n2)cc1`, for which the “% of max PAR4-AP calcium response” value was “inactive”. Still for that read-out and setting: the result for `COc1cccc(/C=N/NC(=O)c2ccn(Cc3ccc(Cl)cc3Cl)n2)c1OC` reads “inactive”; that for `c1ccc(COc2ccc(-c3cn(Cc4ccccc4)c4ccccc34)cc2)cc1`, “inactive”. Consider `CC(C)Nc1ncnc2c1c(-c1ccccc1)cn2-c1cccc(C(F)(F)F)c1`, for which the “% of max PAR4-AP calcium response” value is “inactive”. With `Cc1ccc(OCCn2cc(C(=S)N3CCOCC3)c3ccccc32)cc1`, the “% of max PAR4-AP calcium response” value is “inactive”. On the same count and under the same terms, the result for `COc1ccc(Br)cc1CNC(=O)CCCc1cn(C)c2ccccc12` reads “inactive”; that for `OCCCc1cn(-c2ccccc2)c2ccccc12`, “inactive”; that for `CCOc1ccc(NCC(O)Cn2c(C)c(C)c3ccccc32)cc1` (configuration not stated), “inactive”. As for `FC(F)(F)c1cccc(-c2cn(Cc3ccccc3)c3ccccc23)c1`, the “% of max PAR4-AP calcium response” value is “inactive”. For the molecule `Cc1ccc(-n2nc(C(=O)N3CCC(C#N)CC3)c3c4ccccc4n(C)c3c2=O)cc1`, the “% of max PAR4-AP calcium response” value was “inactive”.

With `CC(C)Sc1ncnc2c1c(-c1ccccc1)cn2-c1cccc(F)c1`, the “% of max PAR4-AP calcium response” value is “inactive”. For `Fc1ccccc1Cn1cc(C(=S)N2CCOCC2)c2ccccc21`, the “% of max PAR4-AP calcium response” value is “inactive”. As to `Cn1cc(CC(=O)NCCN2CCOCC2)c2ccccc21`, the “% of max PAR4-AP calcium response” value is “inactive”. Same read-out and setting: the result for `CCSc1ncnc2c1c(-c1ccccc1)cn2-c1ccc(F)cc1` reads “inactive”; that for `COc1ccccc1OCCn1cc(C(=S)N2CCCC2)c2ccccc21`, “inactive”. Same read-out and setting: the result for `Fc1ccc(CNc2ncnc3c2c(-c2ccccc2)cn3-c2ccc(Br)cc2)cc1` reads “inactive”. Still for that read-out and setting: the result for `Cc1cc(O)cc(O)c1C(=O)Cc1cnn(-c2ccccc2)c1` reads “inactive”; that for `Oc1ccccc1-c1nc2c3c(-c4ccccc4)c(-c4ccccc4)n(Cc4ccco4)c3ncn2n1`, “inactive”.

The term IC50 denotes the concentration at which inhibition is half-maximal.
